Series [1] deals with T1, Soluble acetylcholine receptor (Aplysia californica, UniProt Q8WSF8).
T1 sequence (Q8WSF8 whole entry): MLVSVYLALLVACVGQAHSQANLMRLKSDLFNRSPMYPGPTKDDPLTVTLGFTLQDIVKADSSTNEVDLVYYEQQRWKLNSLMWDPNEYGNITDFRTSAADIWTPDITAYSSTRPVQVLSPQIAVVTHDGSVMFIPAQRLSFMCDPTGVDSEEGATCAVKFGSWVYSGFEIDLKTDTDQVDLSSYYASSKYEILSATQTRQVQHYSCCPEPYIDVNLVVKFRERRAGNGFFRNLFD
Briefly: Displacement of [3H]epibatidine from Aplysia californica AChBP. The gist of the method:
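Competition against [3H]epibatidine at acetylcholine binding proteins (Ac- and Ct-AChBP), giving Ki values. Procedure follows the PDSP assay protocol book.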
(In general: Loss of bound radioactivity is the signal in a displacement assay; it reports binding, not function.)

The nature of series [2]: Selectivity index, ratio of Ki for Aplysia californica AChBP to Ki for Lymnaea stagnalis AChBP.
Series [3] relates to Mus musculus. Nature of the series: Antidepressant-like effect in mouse assessed as behavioral changes at 5 to 10 mg/kg, ip dosed 15 mins before testing by SmartCube system. The class given is functional, organism-based. The gist of the method: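 SmartCube automated mouse behavioural profiling. Drug injected 15 min before the session, during which multiple challenges were presented; at least 12 mice per group. Video processed by computer vision to extract over 2000 measures (frequency and duration of states such as grooming and rearing), compared with vehicle signature.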

The target in series [4] is T2, Neuronal acetylcholine receptor; alpha4/beta2 (Homo sapiens, UniProt P17787+P43681). Briefly: Agonist activity at high sensitivity and low sensitivity alpha4beta2-nAChR expressed in human SH-EP1 cells by 86Rb+ ion flux assay. The class given is functional, cell-based. The gist of the method:
(§1)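 86Rb+ efflux through human α4β2-nAChR (mixed high- and low-sensitivity forms) heterologously expressed in SH-EP1 cells. Agonist efficacy expressed as percent of the response to a maximally efficacious concentration of the full agonist carbamylcholine, with high- and low-sensitivity α4β2 responses reported separately.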

Series [5] concerns the target Neuronal acetylcholine receptor; alpha3/beta2 (Rattus norvegicus, UniProt P04757+P12390). Briefly: Displacement of [3H]epibatidine from rat alpha3beta2-nAChRs after 4 hrs by scintillation counting. The class given is protein-complex assay. The gist of the method: (§2)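 [3H]epibatidine competition binding at heterologously expressed rat nAChR subtypes, run per the PDSP protocol. Native α4β2* receptors were prepared from rat forebrain. Ki values determined.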

Series [6] deals with T2, Neuronal acetylcholine receptor; alpha4/beta2. Nature of the series: Antagonist activity at high sensitivity and low sensitivity alpha4beta2-nAChR expressed in human SH-EP1 cells assessed as inhibition of carbamylcholine-induced stimulation effect measured after 10 mins carbamylcholine challenge by 86Rb+ ion flux assay. The class given is functional, cell-based. In outline: (§3)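 Receptor inactivation measured by 86Rb+ efflux after 10 min pre-exposure to test ligand, followed by carbamylcholine challenge. Cells: SH-EP1 (human α4β2), SH-SY5Y (α3β4*), TE671/RD (α1β1γδ).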

The target in series [7] is T3, Acetylcholine receptor; alpha1/beta1/delta/gamma (Homo sapiens) (UniProt P02708+P07510+P11230+Q07001). Briefly: Agonist activity at high sensitivity and low sensitivity alpha1beta1gammadelta-nAChR expressed in human TE671/RD cells by 86Rb+ ion flux assay. The class given is functional, cell-based.
For series [8], the system named is SH-SY5Y. Briefly: Antagonist activity at high sensitivity and low sensitivity alpha3beta4*-nAChR expressed in human SH-SY5Y cells assessed as inhibition of carbamylcholine-induced stimulation effect measured after 10 mins carbamylcholine challenge by 86Rb+ ion flux assay. The class given is functional, cell-based. The gist of the method:
as §3

Series [9] addresses Neuronal acetylcholine receptor; alpha2/beta2 (Rattus norvegicus, UniProt P12389+P12390). Briefly: Displacement of [3H]epibatidine from rat alpha2beta2-nAChRs after 4 hrs by scintillation counting. The class given is protein-complex assay. In outline:
as §2

Series [10] addresses T3, Acetylcholine receptor; alpha1/beta1/delta/gamma (Homo sapiens). Nature of the series: Antagonist activity at high sensitivity and low sensitivity alpha1beta1gammadelta-nAChR expressed in human TE671/RD cells assessed as inhibition of carbamylcholine-induced stimulation effect measured after 10 mins carbamylcholine challenge by 86Rb+ ion flux assay. The class given is functional, cell-based. The gist of the method:
as §3

In series [11] the test system is SH-SY5Y. Nature of the series: Agonist activity at high sensitivity and low sensitivity alpha3beta4*-nAChR expressed in human SH-SY5Y cells by 86Rb+ ion flux assay. The class given is functional, cell-based.
Series [12] has as its target Neuronal acetylcholine receptor; alpha3/beta4 (Rattus norvegicus, UniProt P04757+P12392). Nature of the series: Displacement of [3H]epibatidine from rat alpha3beta4-nAChRs after 4 hrs by scintillation counting. The class given is protein-complex assay. In outline:
as §2

Series [13] can be described thus: Displacement of [3H]epibatidine from rat alpha4beta2*-nAChRs after 4 hrs by scintillation counting. In outline:
as §2

The subject of series [14] is Mus musculus. Briefly: Antidepressant activity in mouse assessed as immobility time at 10 mg/kg, ip after 30 mins by mouse forced swim test. The class given is functional, organism-based. More on the design: dose 10 mg/kg. The gist of the method:
(§4)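 Mouse forced swim test: mice placed in a beaker of water and time spent passively floating (immobility) recorded. Compounds given intraperitoneally or orally; sertraline 20 mg/kg served as positive control.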

In series [15] the target is Neuronal acetylcholine receptor; alpha4/beta4 (Rattus norvegicus, UniProt P09483+P12392). Briefly: Displacement of [3H]epibatidine from rat alpha4beta4-nAChRs after 4 hrs by scintillation counting. The class given is protein-complex assay. The gist of the method:
as §2

For series [16], the target named is T2, Neuronal acetylcholine receptor; alpha4/beta2. Briefly: Agonist activity at high sensitivity alpha4beta2-nAChR expressed in human SH-EP1 cells by 86Rb+ ion flux assay relative to carbamylcholine. The class given is functional, cell-based. The gist of the method:
as §1

Series [17] has the same target. Nature of the series: Antagonist activity at high sensitivity and low sensitivity alpha4beta2-nAChR expressed in human SH-EP1 cells assessed as inhibition of carbamylcholine-induced stimulation effect measured after 10 mins carbamylcholine challenge by 86Rb+ ion flux assay relative to control. The class given is functional, cell-based. In outline: as §3
Series [18] has as its system Mus musculus. Nature of the series: Antidepressant activity in mouse assessed as immobility time at 3 mg/kg, ip after 30 mins by mouse forced swim test. The class given is functional, organism-based. Set-up: dose 3 mg/kg. In outline: as §4
In series [19] the target is Neuronal acetylcholine receptor; alpha4/beta2 (Rattus norvegicus, UniProt P09483+P12390). Nature of the series: Displacement of [3H]epibatidine from rat alpha4beta2-nAChRs after 4 hrs by scintillation counting. The class given is protein-complex assay. The gist of the method: as §2
Chain of Neuronal acetylcholine receptor; alpha4/beta2 (Rattus norvegicus, UniProt P09483+P12390) (P09483 whole entry): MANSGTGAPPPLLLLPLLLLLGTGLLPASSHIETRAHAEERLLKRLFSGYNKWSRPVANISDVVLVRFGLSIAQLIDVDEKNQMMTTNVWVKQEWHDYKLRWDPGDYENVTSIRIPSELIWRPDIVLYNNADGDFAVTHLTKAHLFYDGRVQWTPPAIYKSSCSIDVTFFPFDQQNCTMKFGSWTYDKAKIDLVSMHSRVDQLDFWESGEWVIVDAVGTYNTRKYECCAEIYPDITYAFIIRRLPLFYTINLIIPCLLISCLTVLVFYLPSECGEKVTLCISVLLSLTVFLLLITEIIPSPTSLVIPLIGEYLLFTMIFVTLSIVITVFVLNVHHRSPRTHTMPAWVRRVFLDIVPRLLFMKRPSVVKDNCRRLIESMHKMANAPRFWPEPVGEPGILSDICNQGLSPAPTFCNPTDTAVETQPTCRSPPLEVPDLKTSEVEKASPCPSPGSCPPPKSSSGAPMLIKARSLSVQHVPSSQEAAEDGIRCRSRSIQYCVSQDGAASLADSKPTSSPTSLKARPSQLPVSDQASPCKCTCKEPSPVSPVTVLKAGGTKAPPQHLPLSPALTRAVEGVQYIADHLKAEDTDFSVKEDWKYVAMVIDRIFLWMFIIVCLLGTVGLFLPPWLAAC
Chain of Neuronal acetylcholine receptor; alpha4/beta2 (Rattus norvegicus, UniProt P09483+P12390) (P12390 whole entry): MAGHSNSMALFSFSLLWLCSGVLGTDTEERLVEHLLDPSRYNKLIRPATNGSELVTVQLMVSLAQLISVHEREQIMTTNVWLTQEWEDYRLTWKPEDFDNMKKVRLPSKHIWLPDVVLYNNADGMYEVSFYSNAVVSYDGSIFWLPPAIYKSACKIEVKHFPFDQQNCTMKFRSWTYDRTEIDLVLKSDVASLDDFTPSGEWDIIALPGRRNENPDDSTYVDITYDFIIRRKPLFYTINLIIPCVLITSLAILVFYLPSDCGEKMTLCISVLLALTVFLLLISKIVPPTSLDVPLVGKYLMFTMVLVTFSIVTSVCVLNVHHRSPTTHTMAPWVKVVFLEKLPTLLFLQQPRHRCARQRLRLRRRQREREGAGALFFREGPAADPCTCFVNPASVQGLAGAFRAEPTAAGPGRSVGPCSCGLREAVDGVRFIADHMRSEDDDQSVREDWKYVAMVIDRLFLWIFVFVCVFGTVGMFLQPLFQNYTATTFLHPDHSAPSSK
Series [20] concerns the target T2, Neuronal acetylcholine receptor; alpha4/beta2. Nature of the series: Agonist activity at low sensitivity alpha4beta2-nAChR expressed in human SH-EP1 cells by 86Rb+ ion flux assay relative to carbamylcholine. The class given is functional, cell-based. In outline:
as §1

For series [21], the target named is Neuronal acetylcholine receptor; alpha2/beta4 (Rattus norvegicus, UniProt P12389+P12392). Briefly: Displacement of [3H]epibatidine from rat alpha2beta4-nAChRs after 4 hrs by scintillation counting. The class given is protein-complex assay. The gist of the method: as §2
Chain of Neuronal acetylcholine receptor; alpha2/beta4 (P12389 whole entry): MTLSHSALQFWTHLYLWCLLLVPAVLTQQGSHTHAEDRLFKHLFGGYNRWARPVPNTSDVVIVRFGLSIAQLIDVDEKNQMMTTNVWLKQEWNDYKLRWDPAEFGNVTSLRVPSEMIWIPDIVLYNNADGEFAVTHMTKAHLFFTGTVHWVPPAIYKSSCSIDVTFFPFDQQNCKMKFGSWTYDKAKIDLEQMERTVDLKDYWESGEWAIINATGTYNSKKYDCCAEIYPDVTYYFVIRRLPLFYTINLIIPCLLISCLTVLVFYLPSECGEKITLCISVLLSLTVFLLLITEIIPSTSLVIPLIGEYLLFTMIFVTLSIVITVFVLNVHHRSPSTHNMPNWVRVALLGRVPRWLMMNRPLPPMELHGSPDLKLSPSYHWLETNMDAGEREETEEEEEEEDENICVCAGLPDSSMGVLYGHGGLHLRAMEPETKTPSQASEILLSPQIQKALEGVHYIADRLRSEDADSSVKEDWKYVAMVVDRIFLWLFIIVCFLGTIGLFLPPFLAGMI
Chain of Neuronal acetylcholine receptor; alpha2/beta4 (P12392 whole entry): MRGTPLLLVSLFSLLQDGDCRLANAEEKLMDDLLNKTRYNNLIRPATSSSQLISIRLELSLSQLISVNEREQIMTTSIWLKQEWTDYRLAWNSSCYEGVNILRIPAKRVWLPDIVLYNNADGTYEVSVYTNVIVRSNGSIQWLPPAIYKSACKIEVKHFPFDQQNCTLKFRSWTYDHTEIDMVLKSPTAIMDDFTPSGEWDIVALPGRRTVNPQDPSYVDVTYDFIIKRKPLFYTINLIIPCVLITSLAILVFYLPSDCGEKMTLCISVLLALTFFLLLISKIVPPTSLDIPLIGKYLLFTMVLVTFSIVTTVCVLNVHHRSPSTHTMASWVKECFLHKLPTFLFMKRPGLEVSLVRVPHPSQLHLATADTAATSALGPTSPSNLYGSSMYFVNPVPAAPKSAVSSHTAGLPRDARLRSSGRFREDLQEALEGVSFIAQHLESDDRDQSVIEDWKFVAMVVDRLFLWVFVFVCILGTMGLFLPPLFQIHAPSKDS
Series [22] is filed under the species Rattus norvegicus. Briefly: Selectivity index, ratio of Ki for rat alpha3beta4 nAChR to Ki for rat alpha4beta2-nAChR. The gist of the method: as §2
A short description of series [23]: Metabolic stability in mouse liver microsomes assessed as unchanged compound level at 2 uM measured after 1 hr. The settings on record: read-out: Stability. The class given is ADME, Microsome. In outline:
(§5)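 Compound incubated with mouse, rat, dog or human liver microsomes at a starting concentration of 2 μM for 1 h. Percent of parent remaining unchanged determined.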
In general terms: Liver microsomes are vesicles of endoplasmic reticulum, rich in cytochrome P450 enzymes.

Series [24] in a line: Metabolic stability in rat liver microsomes assessed as unchanged compound level at 2 uM measured after 1 hr. The settings on record: read-out: Stability. The class given is ADME, Microsome. In outline:
as §5

Series [25] can be described thus: Metabolic stability in dog liver microsomes assessed as unchanged compound level at 2 uM measured after 1 hr. The settings on record: read-out: Stability. The class given is ADME, Canis lupus familiaris, Microsome. The gist of the method:
as §5

Series [26] relates to Mus musculus. Nature of the series: Antidepressant activity in mouse assessed as immobility time at 3 to 30 mg/kg, po after 30 mins by mouse forced swim test. The class given is functional, organism-based. The gist of the method: as §4
For series [27], the system named is Mus musculus. Nature of the series: Antidepressant activity in mouse assessed as immobility time at 3 mg/kg, po after 30 mins by mouse forced swim test. The class given is functional, organism-based. More on the design: dose 3 mg/kg. The gist of the method:
as §4

Series [28] is described as follows: Metabolic stability in human liver microsomes assessed as unchanged compound level at 2 uM measured after 1 hr. The class given is ADME, Microsome. The settings on record: read-out: Stability. In outline:
as §5

pEC50, pIC50, pKi: −log10 of the molar value. The source made the active and inactive calls. No cut-off for these calls is given here.

This is an account of results in ChEMBL document CHEMBL2177028, “Insights into the structural determinants required for high-affinity binding of chiral cyclopropane-containing ligands to α4β2-nicotinic acetylcholine receptors: an integrated approach to behaviorally active nicotinic ligands” (J Med Chem, 2012).

Chain of Neuronal acetylcholine receptor; alpha3/beta4 (P04757 whole entry): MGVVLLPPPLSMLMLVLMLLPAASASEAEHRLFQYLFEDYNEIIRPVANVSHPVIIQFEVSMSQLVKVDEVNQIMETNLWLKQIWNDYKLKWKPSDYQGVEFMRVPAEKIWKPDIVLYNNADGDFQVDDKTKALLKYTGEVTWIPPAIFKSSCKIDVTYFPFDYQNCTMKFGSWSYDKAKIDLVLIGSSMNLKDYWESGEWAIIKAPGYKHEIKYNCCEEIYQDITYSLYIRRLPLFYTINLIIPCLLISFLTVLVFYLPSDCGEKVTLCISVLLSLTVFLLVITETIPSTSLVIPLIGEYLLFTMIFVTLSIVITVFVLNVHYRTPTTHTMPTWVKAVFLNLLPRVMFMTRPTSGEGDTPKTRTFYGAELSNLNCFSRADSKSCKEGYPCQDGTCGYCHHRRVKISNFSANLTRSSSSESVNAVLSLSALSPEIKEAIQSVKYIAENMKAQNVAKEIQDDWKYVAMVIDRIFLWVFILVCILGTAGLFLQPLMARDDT
Chain of Neuronal acetylcholine receptor; alpha3/beta4 (P12392 whole entry): as the sequence (P12392 whole entry) above
Chain of Neuronal acetylcholine receptor; alpha3/beta2 (P04757 whole entry): as the sequence (P04757 whole entry) above
Chain of Neuronal acetylcholine receptor; alpha3/beta2 (P12390 whole entry): as the sequence (P12390 whole entry) above
Chain of Neuronal acetylcholine receptor; alpha4/beta4 (P09483 whole entry): as the sequence (P09483 whole entry) above
Chain of Neuronal acetylcholine receptor; alpha4/beta4 (P12392 whole entry): as the sequence (P12392 whole entry) above
Chain of Neuronal acetylcholine receptor; alpha2/beta2 (P12389 whole entry): as the sequence (P12389 whole entry) above
Chain of Neuronal acetylcholine receptor; alpha2/beta2 (P12390 whole entry): as the sequence (P12390 whole entry) above
T2 sequence (P17787 whole entry): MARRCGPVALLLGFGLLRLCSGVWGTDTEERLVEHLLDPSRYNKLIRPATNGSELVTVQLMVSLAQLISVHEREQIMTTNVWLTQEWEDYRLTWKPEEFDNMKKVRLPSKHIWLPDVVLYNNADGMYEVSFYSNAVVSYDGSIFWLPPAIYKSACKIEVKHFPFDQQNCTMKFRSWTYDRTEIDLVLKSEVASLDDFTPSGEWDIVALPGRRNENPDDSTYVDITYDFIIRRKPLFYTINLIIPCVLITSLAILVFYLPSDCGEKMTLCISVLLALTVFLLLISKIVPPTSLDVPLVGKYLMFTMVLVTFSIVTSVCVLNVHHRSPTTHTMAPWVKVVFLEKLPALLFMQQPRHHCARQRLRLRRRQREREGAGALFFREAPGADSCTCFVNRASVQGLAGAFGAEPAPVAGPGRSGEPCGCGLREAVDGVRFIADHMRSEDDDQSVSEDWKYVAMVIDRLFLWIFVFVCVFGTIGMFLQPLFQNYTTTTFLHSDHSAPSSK
T2 sequence (P43681 whole entry): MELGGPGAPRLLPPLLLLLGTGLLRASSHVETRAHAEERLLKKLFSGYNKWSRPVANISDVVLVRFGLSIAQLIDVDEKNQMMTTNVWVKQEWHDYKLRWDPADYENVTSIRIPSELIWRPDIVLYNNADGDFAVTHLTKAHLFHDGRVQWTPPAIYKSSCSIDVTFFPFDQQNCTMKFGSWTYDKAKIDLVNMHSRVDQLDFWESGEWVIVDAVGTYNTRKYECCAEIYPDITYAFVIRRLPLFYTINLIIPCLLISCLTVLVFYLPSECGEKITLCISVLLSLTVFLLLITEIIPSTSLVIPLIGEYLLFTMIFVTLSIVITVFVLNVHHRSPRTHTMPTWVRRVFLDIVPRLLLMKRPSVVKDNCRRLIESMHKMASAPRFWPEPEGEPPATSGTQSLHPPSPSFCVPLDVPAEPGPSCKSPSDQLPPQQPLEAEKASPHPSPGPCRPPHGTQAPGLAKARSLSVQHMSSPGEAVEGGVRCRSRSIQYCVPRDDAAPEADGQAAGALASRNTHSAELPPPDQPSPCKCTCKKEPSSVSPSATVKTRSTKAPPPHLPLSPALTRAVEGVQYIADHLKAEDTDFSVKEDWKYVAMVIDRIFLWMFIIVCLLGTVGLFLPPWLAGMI

One may read the pKi as the Ki on a negative log10 scale, so that one unit is a factor of ten. The compound `CN1CCC[C@H]1c1cccnc1` [NICOTINE] gave a pKi in [1] of 6.22.
In [1], `CNC(=O)OCC[C@H]1C[C@@H]1c1cncc(OC[C@@H]2CCN2)c1` gave a pKi of 5.72. Moreover, in series [2], the Ratio Ki amounted to 80. In addition, the outcome in [3] was Active.
Broadly, the pEC50 is −log10 of the EC50, conventionally taken in molar units. Usually pIC50 stands for −log10 of the IC50, conventionally taken in molar units. In turn, `CC[C@H]1C[C@@H]1c1cncc(OC[C@@H]2CCN2)c1` gave a pEC50 in [4] of 7.72. The pKi in [5] is 7.99; in series [9], 9.40; in series [12], 6.07; in [13], 8.92; in series [15], 7.83; in series [19], 9.40. Besides, the pKi in [21] is 7.38. The pIC50 in series [6] was 7.65. Moreover, the outcome in [7], in series [11], in [14], in series [18] and in series [20] was inactive. The inhibition result in series [8] and in [10] was “inactive” each time. Besides, the Efficacy was 68% in series [16] and 87% in [17]. Also, the result in [3] was Active.
For `FC(F)C[C@H]1C[C@@H]1c1cncc(OC[C@@H]2CCN2)c1`, the pEC50 in [4] was 8.06. Further, the pKi in [5] is 8.16; in series [9], 9.52; in series [12], 5.70; in series [13], 9.10; in [15], 7.64; in [19] it was 10.00. In series [21], the pKi is 7.07. In addition, the pIC50 in series [6] is 8.07. The result in series [7], in series [11], in series [14], in [18] and in series [20] was inactive. Besides, the inhibition result in series [8] and in [10] was “inactive” in each case. Moreover, the Ratio Ki in [22] is more than 16000. The Efficacy in [16] turned out to be 75%; in [17] it was 86%. Further, the outcome in [3] was Active.
In [4], `FCC[C@H]1C[C@@H]1c1cncc(OC[C@@H]2CCN2)c1` gave a pEC50 of 7.95. Further, the pKi in series [5] was 8.21; in [9], 9.40; in [12], 5.49; in [13] it was 9.05; in [15], 7.41; in [19], 9.70. In [21], this compound had a pKi of 6.86. Further, in [6], the pIC50 was 7.99. The result in series [7], in series [11] and in series [20] was inactive. In addition, the inhibition entry in series [8] and in series [10] was “inactive” throughout. Further, the remaining at 1 h, 2 µM in [23], in [24], in series [25] and in series [28] was not below 98% in each case. For the same compound, the result in series [14], in series [18], in series [3], in series [26] and in [27] was Active. The Ratio Ki in series [22] was more than 16000. The Efficacy in [16] worked out at 76%; in series [17] it was 81%.
`OCC[C@H]1C[C@@H]1c1cncc(OC[C@@H]2CCN2)c1` gave a pKi in series [1] of 6.01. For the same compound, the Ratio Ki in [2] was determined as 80. Besides, in series [3], the outcome was Active.
